Laboratory results as given in ChEMBL document CHEMBL1133430, “8-Methylureido-4,5-dihydro-4-oxo-10H-imidazo[1,2-a]indeno[1,2-e]pyrazines: highly potent in vivo AMPA antagonists” (Bioorg Med Chem Lett, 2000).

What was measured:
[1] = target: Glutamate receptor ionotropic, AMPA (Rattus norvegicus, UniProt P19490+P19491+P19492+P19493); test: The compound was tested for its affinity for Ionotropic glutamate receptor AMPA in in vitro binding assay on rat cortical membrane preparations using [3H]AMPA as ligand
Glutamate NMDA receptor = test: In vitro affinity for N-methyl-D-aspartate glutamate receptor 1 using [3H]5,7-dichlorokynurenate([3H]-DCKA) as ligand; format: protein-complex assay
How it was run: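 Competition binding on rat cerebral cortex membranes at the NMDA receptor glycine site. IC50 is the mean of at least three determinations, each using at least three test concentrations run in triplicate.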

Mus musculus [2] = test: Tested in vivo as the dose which protected 50% of the animals from a tonic convulsion (six male CDI mice/dose of compound) after intraperitoneal administration in DBA test; format: functional
How it was run: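 Audiogenic seizure test in DBA/2 mice. Compound given ip in 1% Tween-80 in water, 30 min before the sound challenge. Six mice per dose, three doses plus a vehicle-treated group.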

Mus musculus [3] = test: Tested in vivo as the dose which protected 50% of the animals from a tonic convulsion (six male CDI mice/dose of compound) after intraperitoneal administration in MES test; format: functional
How it was run: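 Maximal electroshock (MES) convulsions in male CD1 mice. Compound given ip in 1% Tween-80 in water, 30 min before challenge. Six mice per dose, at least three doses plus a vehicle-alone group. ED50 (mg/kg) is the dose protecting 50% of animals from tonic convulsion.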

Mus musculus [4] = test: Tested in vivo as the dose which protected 50% of the animals from a tonic convulsion (six male CDI mice/dose of compound) after intravenous administration in MES test; format: functional
How it was run: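 Maximal electroshock (MES) convulsions in male CD1 mice. Compound given iv in saline, 5 min before challenge. Six mice per dose, at least three doses plus a vehicle-alone group. ED50 (mg/kg) is the dose protecting 50% of animals from tonic convulsion.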

Rattus norvegicus = species on record: Rattus norvegicus; test: The compound was tested for its inhibition of currents generated by 50 uM Kainate in Xenopus oocytes injected with rat brain mRNA; format: functional
How it was run: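 Xenopus oocytes injected with rat brain mRNA; AMPA receptor currents evoked by a submaximal kainate concentration, recorded electrophysiologically. Drug stocks in water or DMSO, diluted into recording medium. IC50 obtained by nonlinear least-squares fit to a sigmoidal equation.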

Mus musculus [5] = test: Tested in vivo as the dose which protected 50% of the animals from a tonic convulsion (six male CDI mice/dose of compound) after subcutaneous administration in MES test; format: functional; settings: sc
How it was run: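 Maximal electroshock (MES) convulsions in male CD1 mice. Compound given sc in 1% Tween-80 in water, 30 min before challenge. Six mice per dose, at least three doses plus a vehicle-alone group. ED50 (mg/kg) is the dose protecting 50% of animals from tonic convulsion.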

[6] = Mus musculus, ip, read-out: ED50

Row | SMILES | IC50 [1] [nM] | IC50 (Glutamate NMDA receptor) [nM] | also measured
1 | Oc1nc2c(n3ccnc13)Cc1cc(-n3ccnc3)ccc1-2 | 100000 | > 100000 | –
2 | Oc1nc2c(n3ccnc13)Cc1cc(F)ccc1-2 | 250 | 7800 | –
3 | CNC(=O)Nc1cccc2c1Cc1c-2nc(O)c2nccn12 | 300 | 2300 | –
4 | CN(C)C(=O)Nc1ccc2c(c1)Cc1c-2nc(O)c2nccn12 | 37 | 100000 | –
5 | O=C(Nc1ccccc1)Nc1ccc2c(c1)Cc1c-2nc(O)c2nccn12 | 620 | > 100000 | –
6 | Oc1nc2c(n3ccnc13)Cc1cc(Br)ccc1-2 | 2000 | > 100000 | –
7 | O=c1[nH]c2cc(-n3ccnc3)c([N+](=O)[O-])cc2[nH]c1=O [YM-90K] | – | – | ED50 (Mus musculus [2]; ip): 15 mg/kg; ED50 (Mus musculus [3]; ip): 12 mg/kg; ED50 (Mus musculus [4]): 12 mg/kg; IC50 (Rattus norvegicus; Rattus norvegicus): 260 nM
8 | CNC(=O)Nc1ccc2c(c1)C(CC(=O)O)c1c-2nc(O)c2nccn12 (single isomer, unassigned; (+)) | 4 | 10000 | ED50 (Mus musculus [2]): 0.9 mg/kg; ED50 (Mus musculus [3]): 1 mg/kg; IC50 (Rattus norvegicus): 2 nM
9 | CCOC(=O)Nc1ccc2c(c1)Cc1c-2nc(O)c2nccn12 | 670 | 8400 | –
10 | Nc1ccc2c(c1)Cc1c-2nc(O)c2nccn12 | 5600 | 22000 | –
11 | Oc1nc2c(n3ccnc13)Cc1ccc(F)cc1-2 | 970 | 1000 | –
12 | Oc1nc2c(n3ccnc13)Cc1c(F)cccc1-2 | 900 | 100000 | –
13 | CNC(=O)Nc1ccc2c(c1)C(CC(=O)O)c1c-2nc(O)c2nccn12 (stereo in doubt; (-)-3) | 39 | – | ED50 (Mus musculus [2]): 4.4 mg/kg; ED50 (Mus musculus [3]): 7 mg/kg; IC50 (Rattus norvegicus): 6.7 nM
14 | Oc1nc2c(n3ccnc13)Cc1cc(Cl)ccc1-2 | 16000 | > 100000 | –
15 | Oc1nc2c(n3ccnc13)Cc1ccc(Cl)cc1-2 | 3000 | 180 | –
16 | O=C(NCc1ccccc1)Nc1ccc2c(c1)Cc1c-2nc(O)c2nccn12 | 110 | 100000 | –

Row | SMILES | IC50 [1] [nM] | IC50 (Glutamate NMDA receptor) [nM] | also measured
17 | CCNC(=O)Nc1ccc2c(c1)Cc1c-2nc(O)c2nccn12 | 86 | 10000 | –
18 | CNC(=O)Nc1ccc2c(c1)Cc1c-2nc(O)c2nccn12 | 18 | 100000 | –
19 | Cc1ccc2c(c1)-c1nc(O)c3nccn3c1C2 | > 100000 | 2100 | –
20 | Cc1ccc2c(c1)Cc1c-2nc(O)c2nccn12 | 30000 | > 100000 | –
21 | O=C(Cc1ccccc1)Nc1ccc2c(c1)Cc1c-2nc(O)c2nccn12 | 180 | 100000 | –
22 | NC(=O)Nc1ccc2c(c1)Cc1c-2nc(O)c2nccn12 | 1250 | > 100000 | –
23 | CNC(=O)Nc1ccc2c(c1)C(CC(=O)O)c1c-2nc(O)c2nccn12 (racemic) | 8 | 14000 | ED50 (Mus musculus [2]): 0.6 mg/kg; ED50 (Mus musculus [3]): 1.8 mg/kg; ED50 (Mus musculus [4]): 1 mg/kg; IC50 (Rattus norvegicus): 20 nM; ED50 (Mus musculus [5]): 2 mg/kg
24 | Oc1nc2c(n3ccnc13)Cc1c(Cl)cccc1-2 | 17000 | 100000 | –
25 | CC(=O)Nc1ccc2c(c1)Cc1c-2nc(O)c2nccn12 | 3250 | 10000 | –
26 | O=S(=O)(O)c1ccc2c(c1)Cc1c-2nc(O)c2nccn12 | 30000 | > 100000 | –
27 | Oc1nc2c(n3ccnc13)Cc1ccccc1-2 | – | – | ED50 (Mus musculus [3]; ip): 62 mg/kg; Kb (Rattus norvegicus; Rattus norvegicus): 1.8 nM
28 | O=C(Nc1ccc2c(c1)Cc1c-2nc(O)c2nccn12)c1ccccc1 | 450 | > 100000 | –
29 | CNC(=O)Nc1ccc2c(c1)/c(=C/C(=O)O)c1c2nc(O)c2nccn21 | 19 | 100000 | ED50 (Mus musculus [2]; [6]): 1.6 mg/kg; ED50 (Mus musculus [3]; [6]): 11 mg/kg; ED50 (Mus musculus [4]): 5.6 mg/kg; IC50 (Rattus norvegicus; Rattus norvegicus): 3 nM
30 | COc1ccc2c(c1)Cc1c-2nc(O)c2nccn12 | 3300 | 5300 | –
31 | O=C(NCCc1ccccc1)Nc1ccc2c(c1)Cc1c-2nc(O)c2nccn12 | 130 | > 100000 | –
